Experimental data from ChEMBL document CHEMBL1155442, “Click chemistry approach to new N-substituted aminocyclitols as potential pharmacological chaperones for Gaucher disease” (J Med Chem, 2010).
Activity calls are given as the source filed them. The rule behind the calls is not given here.

Tests used:
[1] = biological target: T1, Lysosomal acid glucosylceramidase (Homo sapiens, UniProt P04062); assay: Competitive inhibition of beta-glucocerebrosidase at pH 5.2 by Lineweaver-Burke plot analysis
T1 sequence (P04062 whole entry): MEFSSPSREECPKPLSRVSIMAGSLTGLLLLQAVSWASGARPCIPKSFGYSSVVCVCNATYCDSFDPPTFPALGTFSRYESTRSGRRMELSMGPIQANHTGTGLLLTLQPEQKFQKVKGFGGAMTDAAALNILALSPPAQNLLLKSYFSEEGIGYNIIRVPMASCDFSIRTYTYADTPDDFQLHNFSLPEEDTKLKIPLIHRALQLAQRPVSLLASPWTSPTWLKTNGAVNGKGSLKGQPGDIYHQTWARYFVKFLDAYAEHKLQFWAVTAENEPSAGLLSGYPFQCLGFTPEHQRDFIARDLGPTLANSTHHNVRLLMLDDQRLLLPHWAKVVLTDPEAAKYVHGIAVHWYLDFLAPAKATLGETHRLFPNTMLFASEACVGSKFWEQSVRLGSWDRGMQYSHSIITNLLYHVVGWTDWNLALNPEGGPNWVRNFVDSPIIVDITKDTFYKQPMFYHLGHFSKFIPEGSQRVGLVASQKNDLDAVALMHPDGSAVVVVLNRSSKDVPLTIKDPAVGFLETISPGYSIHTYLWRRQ

[2] = biological target: T2, Lysosomal acid glucosylceramidase (Homo sapiens) (UniProt P04062); assay: Binding affinity to recombinant beta-glucocerebrosidase assessed as enzymatic activity at 50 uM after 20 mins by thermal stabilization assay relative to control
T2 sequence (whole entry): T1 sequence (P04062 whole entry)

[3] = biological target: T2, Lysosomal acid glucosylceramidase (Homo sapiens); assay: Binding affinity to recombinant beta-glucocerebrosidase assessed as enzymatic activity at 50 uM after 40 mins by thermal stabilization assay relative to control
[4] = biological target: T2, Lysosomal acid glucosylceramidase (Homo sapiens); assay: Binding affinity to recombinant beta-glucocerebrosidase assessed as enzymatic activity at 50 uM after 60 mins by thermal stabilization assay relative to control
[5] = biological target: T2, Lysosomal acid glucosylceramidase (Homo sapiens); assay: Binding affinity to recombinant beta-glucocerebrosidase assessed as enzymatic activity at 100 uM after 20 mins by thermal stabilization assay relative to control
[6] = biological target: T2, Lysosomal acid glucosylceramidase (Homo sapiens); assay: Binding affinity to recombinant beta-glucocerebrosidase assessed as enzymatic activity at 100 uM after 40 mins by thermal stabilization assay relative to control
[7] = biological target: T2, Lysosomal acid glucosylceramidase (Homo sapiens); assay: Binding affinity to recombinant beta-glucocerebrosidase assessed as enzymatic activity at 100 uM after 60 mins by thermal stabilization assay relative to control
[8] = biological target: T2, Lysosomal acid glucosylceramidase (Homo sapiens); assay: Binding affinity to recombinant beta-glucocerebrosidase assessed as enzymatic activity at 150 uM after 20 mins by thermal stabilization assay relative to control
[9] = biological target: T2, Lysosomal acid glucosylceramidase (Homo sapiens); assay: Binding affinity to recombinant beta-glucocerebrosidase assessed as enzymatic activity at 150 uM after 40 mins by thermal stabilization assay relative to control
[10] = biological target: T2, Lysosomal acid glucosylceramidase (Homo sapiens); assay: Binding affinity to recombinant beta-glucocerebrosidase assessed as enzymatic activity at 150 uM after 60 mins by thermal stabilization assay relative to control
[11] = Cytotoxicity against human fibroblast at 300 uM after 24 hrs by MTT assay; assay type: cell-based
[12] = biological target: T1, Lysosomal acid glucosylceramidase; assay: Inhibition of recombinant beta-glucocerebrosidase at pH 5.2 after 10 mins by fluorimetry
[13] = biological target: T2, Lysosomal acid glucosylceramidase (Homo sapiens); assay: Inhibition of beta-glucocerebrosidase in human fibroblast at 50 uM after 24 hrs by fluorescence assay
Procedure, shortened: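 Wild-type human fibroblasts exposed to compound for 24 h (10, 20 or 50 μM, as listed) with 5 mM substrate. Cellular GCase activity then measured.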

Prunus dulcis = assay: Inhibition of sweet almond beta-glucosidase at 0.1 mM
Saccharomyces cerevisiae = assay: Inhibition of yeast alpha-glucosidase at 0.1 mM
Oryza sativa [14] = assay: Inhibition of rice alpha-glucosidase at 0.1 mM
Oryza sativa [15] = assay: Inhibition of rice alpha-galactosidase at 0.1 mM
[16] = biological target: T3, Beta-galactosidase (Bos taurus) (UniProt Q58D55); assay: Inhibition of bovine liver beta-galactosidase at 0.1 mM
T3 sequence (whole entry): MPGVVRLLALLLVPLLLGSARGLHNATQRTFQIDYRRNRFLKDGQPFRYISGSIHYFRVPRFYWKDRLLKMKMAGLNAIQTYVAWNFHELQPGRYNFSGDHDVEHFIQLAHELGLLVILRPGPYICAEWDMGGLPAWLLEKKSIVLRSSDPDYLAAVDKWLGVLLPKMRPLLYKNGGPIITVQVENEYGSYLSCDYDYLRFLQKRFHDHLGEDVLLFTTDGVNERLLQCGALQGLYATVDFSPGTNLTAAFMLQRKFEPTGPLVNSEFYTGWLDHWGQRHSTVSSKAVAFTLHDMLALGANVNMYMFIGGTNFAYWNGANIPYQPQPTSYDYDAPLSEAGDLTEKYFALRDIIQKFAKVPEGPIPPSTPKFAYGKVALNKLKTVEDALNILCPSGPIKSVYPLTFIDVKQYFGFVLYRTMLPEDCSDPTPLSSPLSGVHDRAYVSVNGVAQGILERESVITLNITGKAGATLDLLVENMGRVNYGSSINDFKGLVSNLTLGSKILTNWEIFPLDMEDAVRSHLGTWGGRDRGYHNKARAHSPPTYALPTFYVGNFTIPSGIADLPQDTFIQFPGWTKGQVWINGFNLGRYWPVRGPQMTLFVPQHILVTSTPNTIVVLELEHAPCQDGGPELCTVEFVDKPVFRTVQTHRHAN

[17] = Dissociation constant, pKa of the compound; assay type: physicochemical
[18] = biological target: T1, Lysosomal acid glucosylceramidase; assay: Inhibition of recombinant beta-glucocerebrosidase after 10 mins by fluorimetry
Procedure, shortened: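 Imiglucerase (0.1 mg/mL stock) in McIlvaine buffer, pH 5.2 or 7.4, with 0.2% sodium taurocholate and 0.1% Triton X-100. Preincubated 30 min at 37 °C with or without inhibitor. Then 4 mM 4-methylumbelliferyl-β-D-glucopyranoside added for 10 min at 37 °C. Stopped with glycine/NaOH pH 10.6; 4-MU read at ex 355/em 460 nm. IC50 from % activity vs log[I], at least five concentrations.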

[19] = biological target: T1, Lysosomal acid glucosylceramidase; assay: Inhibition of recombinant beta-glucocerebrosidase at pH 7.4 after 10 mins by fluorimetry
[20] = Cytotoxicity against human fibroblast after 24 hrs by MTT assay; assay type: cell-based; conditions: human fibroblasts
[21] = Selectivity index, ratio of CC50 for human fibroblast to Ki for beta-glucocerebrosidase

| SMILES | Ki [1] [µM] | Activity [11] | IC50 [12] [µM] | inhibition [13] [%] | inhibition (Prunus dulcis) | inhibition (Saccharomyces cerevisiae) | inhibition (Oryza sativa [14]) | inhibition (Oryza sativa [15]) | inhibition [16] | pKa [17] | IC50 [18] [µM] | IC50 [19] [µM] | also measured |
| --- | --- | --- | --- | --- | --- | --- | --- | --- | --- | --- | --- | --- | --- |
| CCCCCCCCCCN[C@H]1[C@H](O)[C@@H](O)[C@H](O)[C@@H](O)[C@@H]1O | 0.3 | Non-toxic | 1.8 |  |  |  |  |  |  |  |  |  | fold change (FC) [2]: 1.29; fold change (FC) [3]: 2.33; fold change (FC) [4]: 2.24; fold change (FC) [5]: 1.84; fold change (FC) [6]: 4.49; fold change (FC) [7]: 4.89; fold change (FC) [8]: 1.99; fold change (FC) [9]: 5.85; fold change (FC) [10]: 11.3 |
| CCCCCCCCCn1cc(CCN[C@H]2[C@H](O)[C@@H](O)[C@H](O)[C@@H](O)[C@@H]2O)nn1 |  | Non-toxic | 44.7 | < 5 | inactive | inactive | inactive | inactive | inactive | 9.1 | 44.7 | 11 | fold change (FC) [2]: 2.22; fold change (FC) [3]: 4.54; fold change (FC) [4]: 4.62; fold change (FC) [5]: 2.32; fold change (FC) [6]: 5.75; fold change (FC) [7]: 7.6; fold change (FC) [8]: 2.37; fold change (FC) [9]: 6.1; fold change (FC) [10]: 9.44 |
| CCCCCCCCn1cc(CCCN[C@H]2[C@H](O)[C@@H](O)[C@H](O)[C@@H](O)[C@@H]2O)nn1 | 19.9 |  | 35.4 | 40 | inactive | inactive | inactive | inactive | inactive | 9.4 | 35.5 | 18.2 | CC50 at 24 h [20]: 97 µM |
| CCCCCCCCCN1C[C@H](O)[C@@H](O)[C@H](O)[C@H]1CO |  | Non-toxic |  |  |  |  |  |  |  |  |  |  |  |
| CCCCCCCCCn1cc(CN[C@H]2[C@H](O)[C@@H](O)[C@H](O)[C@@H](O)[C@@H]2O)nn1 | 0.33 | Non-toxic | 0.2 | 50 | inactive | inactive | inactive | inactive | inactive | 7.1 | 0.224 | 0.2 | fold change (FC) [2]: 2.06; fold change (FC) [3]: 5.69; fold change (FC) [4]: 9.95; fold change (FC) [5]: 2.28; fold change (FC) [6]: 6.71; fold change (FC) [7]: 13; fold change (FC) [8]: 2.34; fold change (FC) [9]: 7.23; fold change (FC) [10]: 15.5; Selectivity Index [21]: >=900 |
| CCCCN1C[C@H](O)[C@@H](O)[C@H](O)[C@H]1CO |  | Non-toxic |  |  |  |  |  |  |  |  |  |  |  |
| CCCCn1cc(CN[C@H]2[C@H](O)[C@@H](O)[C@H](O)[C@@H](O)[C@@H]2O)nn1 |  | Non-toxic | 178 | < 5 | inactive | inactive | inactive | inactive | inactive | 7.2 | 178 |  |  |
| CCCCCCCCn1cc(CCN[C@H]2[C@H](O)[C@@H](O)[C@H](O)[C@@H](O)[C@@H]2O)nn1 |  | Non-toxic | 167 | < 5 | inactive | inactive | inactive | inactive | inactive | 9.1 | 166 | 55.9 |  |
| O[C@@H]1[C@@H](O)[C@H](O)[C@@H](NCc2cn(CCc3ccccc3)nn2)[C@H](O)[C@H]1O | 19.1 | Non-toxic | 10.8 | < 5 | inactive | inactive | inactive | inactive | inactive | 7.8 | 10.7 | 25 |  |
| CCCCCCCCn1cc(CN[C@H]2[C@H](O)[C@@H](O)[C@H](O)[C@@H](O)[C@@H]2O)nn1 | 1.8 | Non-toxic | 1 | 20 | inactive | inactive | inactive | inactive | inactive | 7.7 | 1.05 | 1.1 |  |
| CCCOCCCCCCn1cc(CN[C@H]2[C@H](O)[C@@H](O)[C@H](O)[C@@H](O)[C@@H]2O)nn1 | 2.4 | Non-toxic | 7.4 | < 5 | inactive | inactive | inactive | inactive | inactive | 7.1 | 7.41 | 6.2 |  |
